Converted amounts (≈) assume the structure as drawn. The source made the active and inactive calls. No cut-off for these calls is given here.

For one test, the system named is Pseudomonas aeruginosa. Description: Antibacterial activity against Pseudomonas aeruginosa assessed as bacterial growth inhibition after 24 hrs by CLSI protocol based broth microdilution assay. The format is functional.
A further test deals with Escherichia coli. Description: Antibacterial activity against Escherichia coli assessed as bacterial growth inhibition after 24 hrs by CLSI protocol based broth microdilution assay. Type of test: functional. On the technique in general: Dilution methods test growth across graded concentrations, often in twofold steps.
In another test the test system is Candida tropicalis. Description: Antifungal activity against Candida tropicalis assessed as fungal growth inhibition after 24 hrs by CLSI protocol based broth microdilution assay. The format is functional.
For another test, the system named is Candida albicans. Description: Antifungal activity against Candida albicans assessed as fungal growth inhibition after 24 hrs by CLSI protocol based broth microdilution assay. Type of test: functional.
In test [1] the test system is Staphylococcus aureus. Description: Antibacterial activity against Staphylococcus aureus assessed as bacterial growth inhibition after 24 hrs by CLSI protocol based broth microdilution assay. The format is functional.
In test [2] the test system is Staphylococcus aureus. Description: Antibacterial activity against methicillin-resistant Staphylococcus aureus assessed as bacterial growth inhibition after 24 hrs by CLSI protocol based broth microdilution assay. Type of test: functional.
The test system of the next test is Bacillus cereus. Nature of the test: Antibacterial activity against Bacillus cereus assessed as bacterial growth inhibition after 24 hrs by CLSI protocol based broth microdilution assay. Type of test: functional.
The test system of test [3] is Staphylococcus aureus. Description: Antibiofilm activity against methicillin-resistant Staphylococcus aureus ATCC 43300 assessed as reduction in biofilm biomass at 0.5 to 4 mg/L after 24 hrs by MTT assay. Conditions: dose mg/L 0.5-4, time 24.0 hrs. Type of test: functional, organism-based. The procedure, abridged: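 Biofilm growth of MRSA ATCC 43300 measured in the presence of compound in cultivation plates, with a DMSO control. Significance of control vs treated is given at p < 0.05, 0.01 and 0.001.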

Test [4] has as its system Staphylococcus aureus. Description: Inhibition of Staphylococcus aureus ATCC 6538 fabI expressed in Escherichia coli BL21 (DE3) assessed as oxidation of NADPH to NADP+ using trans-2-octenoyl CoA as substrate incubated for 2 hrs in presence of NADPH by spectrophotometric analysis.
The test system of another test is Enterococcus faecium. Nature of the test: Antibacterial activity against Enterococcus faecium assessed as bacterial growth inhibition after 24 hrs by CLSI protocol based broth microdilution assay. The format is functional.

Turning to `C[C@@H]1[C@H](O)[C@@H](C)/C=C/C=C/C=C/C=C/C=C/C=C/C=C/[C@H](O[C@@H]2O[C@H](C)[C@@H](O)[C@H](N)[C@@H]2O)C[C@@H]2O[C@](O)(C[C@@H](O)C[C@@H](O)[C@H](O)CC[C@@H](O)C[C@@H](O)CC(=O)O[C@H]1C)C[C@H](O)[C@H]2C(=O)O` [AMPHOTERICIN B], the MIC in the test with Pseudomonas aeruginosa, with Escherichia coli, with Candida tropicalis and in the test with Candida albicans was at least 64 µg/mL each time.

With `Oc1ccc(Cl)cc1/C=N\c1cc(C(F)(F)F)ccc1Cl`, the MIC with Pseudomonas aeruginosa, with Escherichia coli, in the test with Candida tropicalis and in the test with Candida albicans was at least 64 µg/mL each time.

Take `Oc1ccc(Br)cc1CNc1cccc(OC(F)(F)F)c1`: the MIC with Pseudomonas aeruginosa, in the test with Escherichia coli, with Candida tropicalis and in the test on Candida albicans was at least 64 µg/mL throughout.

Turning to `Oc1c(Br)cc(Br)cc1CNc1cc(C(F)(F)F)ccc1Cl`, the MIC (as a rule, the lowest concentration found to suppress growth) with Staphylococcus aureus [1] was 1 µg/mL (≈ 2.18 µM); in the test on Pseudomonas aeruginosa, at least 64 µg/mL; in the test on Escherichia coli, at least 64 µg/mL; in the test on Staphylococcus aureus [2], 1 µg/mL (≈ 2.18 µM); with Bacillus cereus, at most 2 µg/mL; in the test on Candida tropicalis, at least 64 µg/mL. In addition, the results for the MIC in the test with Enterococcus faecium and in the test with Candida albicans were at most 2 µg/mL and at least 64 µg/mL, respectively. Further, the result in the test with Staphylococcus aureus [3] was Active. In addition, the inhibition entry with Staphylococcus aureus [4] is “Active”.

As to `Oc1ccc(Cl)cc1CNc1ccc(OC(F)(F)F)cc1`, the MIC in the test on Pseudomonas aeruginosa, with Escherichia coli, in the test on Candida tropicalis and with Candida albicans was at least 64 µg/mL in each case.

Turning to `Oc1c(Br)cc(Cl)cc1CNCCc1ccc(Br)cc1`, the MIC with Pseudomonas aeruginosa, in the test with Escherichia coli, in the test with Candida tropicalis and in the test with Candida albicans was at least 64 µg/mL each time.

Consider `Oc1ccc(Br)cc1/C=N\c1cccc(OC(F)(F)F)c1`, for which the MIC in the test with Pseudomonas aeruginosa, with Escherichia coli, with Candida tropicalis and in the test on Candida albicans was at least 64 µg/mL each time.

As for `Oc1c(Br)cc(Br)cc1/C=N\c1cccc(C(F)(F)F)c1`, the result in the test on Staphylococcus aureus [1] and in the test with Staphylococcus aureus [2] was inactive. For the same compound, the MIC with Pseudomonas aeruginosa, with Escherichia coli, in the test on Candida tropicalis and in the test on Candida albicans was at least 64 µg/mL each time.

As to `Oc1ccc(Cl)cc1/C=N\c1ccc(OC(F)(F)F)cc1`, the MIC with Pseudomonas aeruginosa, with Escherichia coli, in the test on Candida tropicalis and in the test on Candida albicans was at least 64 µg/mL throughout.

`Oc1c(Br)cc(Br)cc1/C=N\c1cc(C(F)(F)F)ccc1Cl`: the outcome in the test on Staphylococcus aureus [1] and with Staphylococcus aureus [2] was inactive. The MIC in the test on Pseudomonas aeruginosa, in the test with Escherichia coli, in the test on Candida tropicalis and in the test with Candida albicans was at least 64 µg/mL throughout.

For `Oc1c(Br)cc(Cl)cc1/C=N\CCc1ccc(F)cc1`, the MIC in the test on Pseudomonas aeruginosa, with Escherichia coli, in the test on Candida tropicalis and in the test with Candida albicans was at least 64 µg/mL in each case.

For `Oc1c(Cl)cc(Cl)cc1CNc1cc(C(F)(F)F)ccc1Cl`, the MIC with Staphylococcus aureus [1] is at most 2 µg/mL; in the test with Pseudomonas aeruginosa it was at least 64 µg/mL; in the test on Escherichia coli, at least 64 µg/mL; in the test with Bacillus cereus, at most 2 µg/mL; in the test with Candida tropicalis, at least 64 µg/mL; in the test with Enterococcus faecium it was at most 2 µg/mL. The minimum inhibitory concentration (MIC) in the test on Candida albicans is at least 64 µg/mL. In addition, in the test with Staphylococcus aureus [3], the result was Active. For the same compound, the inhibition result in the test on Staphylococcus aureus [4] was “Active”.

In the case of `Oc1c(Br)cc(Cl)cc1/C=N\c1cc(C(F)(F)F)ccc1Cl`, the MIC in the test on Pseudomonas aeruginosa, with Escherichia coli, with Candida tropicalis and in the test with Candida albicans was at least 64 µg/mL in each case.

Take `Oc1ccc(Br)cc1CNc1cc(C(F)(F)F)ccc1Cl`: the MIC is 2 µg/mL (≈ 5.25 µM) with Staphylococcus aureus [1]; at least 64 µg/mL in the test on Pseudomonas aeruginosa; at least 64 µg/mL with Escherichia coli; 1 µg/mL (≈ 2.63 µM) in the test on Staphylococcus aureus [2]; at most 2 µg/mL in the test with Bacillus cereus; at least 64 µg/mL with Candida tropicalis. In addition, the MIC with Enterococcus faecium was at most 2 µg/mL; with Candida albicans, at least 64 µg/mL. The result with Staphylococcus aureus [3] was Active. Also, the inhibition entry with Staphylococcus aureus [4] was “Active”.

Regarding `Oc1c(Br)cc(Br)cc1CNc1cc(C(F)(F)F)ccc1F`, the MIC is 4 µg/mL (≈ 9.03 µM) in the test with Staphylococcus aureus [1]; at least 64 µg/mL in the test on Pseudomonas aeruginosa; at least 64 µg/mL in the test on Escherichia coli; 4 µg/mL (≈ 9.03 µM) with Staphylococcus aureus [2]; at least 64 µg/mL in the test on Candida tropicalis; at least 64 µg/mL in the test on Candida albicans.

Turning to `Oc1ccc(Br)cc1/C=N\c1cc(C(F)(F)F)ccc1F`, the MIC with Pseudomonas aeruginosa, with Escherichia coli, with Candida tropicalis and in the test with Candida albicans was at least 64 µg/mL in each case.

With `Oc1ccc(/N=C\c2cc(Br)cc(Br)c2O)cc1`, the outcome in the test on Staphylococcus aureus [1] and in the test on Staphylococcus aureus [2] was inactive. Further, the MIC with Pseudomonas aeruginosa, in the test with Escherichia coli, in the test with Candida tropicalis and in the test on Candida albicans was at least 64 µg/mL in each case.

With `Oc1cccc(/N=C\c2cc(Cl)cc(Br)c2O)c1`, the MIC in the test with Pseudomonas aeruginosa, in the test with Escherichia coli, with Candida tropicalis and with Candida albicans was at least 64 µg/mL throughout.

With `Oc1ccc(Br)cc1CNc1cc(C(F)(F)F)ccc1F`, the minimum inhibitory concentration (MIC) in the test with Staphylococcus aureus [1] was 16 µg/mL (≈ 43.9 µM); in the test with Pseudomonas aeruginosa it was at least 64 µg/mL; with Escherichia coli, at least 64 µg/mL; in the test with Staphylococcus aureus [2] it was 16 µg/mL (≈ 43.9 µM); with Candida tropicalis it was at least 64 µg/mL; in the test on Candida albicans it was at least 64 µg/mL.

With `Oc1ccc(Cl)cc1/C=N\c1cc(C(F)(F)F)ccc1F`, the MIC in the test with Pseudomonas aeruginosa, with Escherichia coli, in the test with Candida tropicalis and in the test with Candida albicans was at least 64 µg/mL throughout.

Regarding `Oc1ccc(Cl)cc1CNc1cc(C(F)(F)F)ccc1F`, the MIC was 4 µg/mL (≈ 12.5 µM) with Staphylococcus aureus [1]; at least 64 µg/mL in the test on Pseudomonas aeruginosa; at least 64 µg/mL in the test with Escherichia coli; 32 µg/mL (≈ 100 µM) with Staphylococcus aureus [2]; at least 64 µg/mL in the test on Candida tropicalis; at least 64 µg/mL in the test on Candida albicans.

As to `Oc1c(Br)cc(Br)cc1/C=N\c1cc(C(F)(F)F)ccc1F`, the outcome in the test with Staphylococcus aureus [1] and with Staphylococcus aureus [2] was inactive. The MIC with Pseudomonas aeruginosa, in the test with Escherichia coli, with Candida tropicalis and in the test with Candida albicans was at least 64 µg/mL throughout.

On to `Oc1ccc(Br)cc1/C=N\c1cc(C(F)(F)F)ccc1Cl`, for which the minimum inhibitory concentration (MIC) in the test on Pseudomonas aeruginosa, in the test on Escherichia coli, in the test with Candida tropicalis and in the test with Candida albicans was at least 64 µg/mL in each case.

For `CN(C)[C@@H]1C(O)=C(C(N)=O)C(=O)[C@@]2(O)C(O)=C3C(=O)c4c(O)cccc4[C@@](C)(O)[C@H]3C[C@@H]12` [TETRACYCLINE], the MIC in the test on Pseudomonas aeruginosa, in the test on Escherichia coli, with Candida tropicalis and in the test with Candida albicans was at least 64 µg/mL throughout.

Regarding `Oc1c(Br)cc(Br)cc1CNc1cccc(C(F)(F)F)c1`, the MIC in the test on Staphylococcus aureus [1] is at most 2 µg/mL; in the test with Pseudomonas aeruginosa, at least 64 µg/mL; in the test with Escherichia coli, at least 64 µg/mL; in the test with Bacillus cereus, at most 2 µg/mL; in the test with Candida tropicalis, at least 64 µg/mL; with Enterococcus faecium it was at most 2 µg/mL. In the test with Candida albicans, the MIC is at least 64 µg/mL. Further, the outcome with Staphylococcus aureus [3] was Active. The inhibition entry with Staphylococcus aureus [4] is “Active”.

`Oc1c(Br)cc(Cl)cc1CNCCc1ccc(F)cc1`: the MIC in the test with Pseudomonas aeruginosa, in the test on Escherichia coli, in the test on Candida tropicalis and in the test on Candida albicans was at least 64 µg/mL each time.

With `Oc1c(Br)cc(Cl)cc1/C=N\CCc1ccc(Br)cc1`, the MIC with Pseudomonas aeruginosa, in the test on Escherichia coli, with Candida tropicalis and in the test with Candida albicans was at least 64 µg/mL in each case.

Take `Oc1c(Cl)cc(Cl)cc1/C=N\c1cc(C(F)(F)F)ccc1Cl`: the MIC with Pseudomonas aeruginosa, with Escherichia coli, with Candida tropicalis and in the test on Candida albicans was at least 64 µg/mL each time.

`Oc1c(Br)cc(Cl)cc1/C=N\c1cccc(C(F)(F)F)c1`: the MIC in the test with Pseudomonas aeruginosa, in the test on Escherichia coli, in the test with Candida tropicalis and in the test on Candida albicans was at least 64 µg/mL each time.

Regarding `CC1COc2c(N3CCN(C)CC3)c(F)cc3c(=O)c(C(=O)O)cn1c23` (configuration not stated) [OFLOXACIN], the MIC in the test with Pseudomonas aeruginosa, with Escherichia coli, in the test on Candida tropicalis and in the test with Candida albicans was at least 64 µg/mL in each case.

With `Oc1ccc(NCc2cc(Br)cc(Br)c2O)cc1`, the MIC with Pseudomonas aeruginosa, in the test with Escherichia coli, in the test on Candida tropicalis and with Candida albicans was at least 64 µg/mL in each case.

For `Oc1cc(Cl)ccc1Oc1ccc(Cl)cc1Cl` [TRICLOSAN], the MIC in the test on Pseudomonas aeruginosa, in the test on Escherichia coli, in the test on Candida tropicalis and with Candida albicans was at least 64 µg/mL each time.

Turning to `Oc1c(Br)cc(Cl)cc1CNc1cccc(C(F)(F)F)c1`, the MIC in the test on Staphylococcus aureus [1] is at most 2 µg/mL; in the test on Pseudomonas aeruginosa, at least 64 µg/mL; with Escherichia coli it was at least 64 µg/mL; in the test with Bacillus cereus it was at most 2 µg/mL; in the test on Candida tropicalis it was at least 64 µg/mL; in the test with Enterococcus faecium it was at most 2 µg/mL. Moreover, in the test on Candida albicans, the MIC is at least 64 µg/mL. Moreover, the outcome in the test with Staphylococcus aureus [3] was Active. For the same compound, in the test on Staphylococcus aureus [4], the inhibition entry was “Active”.

On to `Oc1cccc(NCc2cc(Cl)cc(Br)c2O)c1`, for which the MIC in the test on Pseudomonas aeruginosa, in the test with Escherichia coli, in the test on Candida tropicalis and in the test on Candida albicans was at least 64 µg/mL each time.

Values taken from ChEMBL document CHEMBL4665639, “N-Benzylanilines as Fatty Acid Synthesis Inhibitors against Biofilm-related Methicillin-resistant Staphylococcus aureus” (ACS Med Chem Lett, 2019).
